Results on two molecules are retold here after ChEMBL document CHEMBL5390295, “Isolinderalactone Ameliorates the Pathology of Alzheimer's Disease by Inhibiting the JNK Signaling Pathway” (2023).

Assay [1] relates to Mus musculus. The assay can be described thus: Anti-alzheimer activity against APP/PS1 dE9 double transgenic mouse model assessed as decrease in escape latency at 5 mg/kg, ip administered once daily for 30 consecutive day measured on day 5 by morris water maze test. It is filed as functional, organism-based. Particulars: time 30.0 day. Summed up: (§1)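 Female APP/PS1 mice, 10 months old, about 30 g, 10 per group. Dosing was intraperitoneal in 1× PBS, once daily for one month (1 or 10 mg/kg test; 5 mg/kg donepezil). WT and untreated APP/PS1 controls got PBS. Morris water maze: training days 1–4, averaged escape latency. Day-5 probe trial ran 60 s with the platform removed, recording platform crossings and time per quadrant. Mean ± SEM.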

Assay [2] has as its system Mus musculus. The assay can be described thus: Anti-alzheimer activity against APP/PS1 dE9 double transgenic mouse model assessed as increase in platform crossings at 5 mg/kg, ip administered once daily for 30 consecutive days […] by morris water maze test. It is filed as functional, organism-based. Particulars: time 30.0 day. Summed up:
as §1

Assay [3] deals with Mus musculus. The assay can be described thus: Anti-alzheimer activity against APP/PS1 dE9 double transgenic mouse model assessed as increase in time spent in the target quadrant at 5 mg/kg, ip administered once daily for 30 consecutive days measured on day 5 by morris water maze test. The class given is functional, organism-based. Particulars: time 30.0 day. The method, boiled down: as §1

The subject of assay [4] is Mus musculus. Description: Anti-alzheimer activity in hippocampus of APP/PS1 dE9 double transgenic mouse model assessed as reduction in glial cell aggregation at 5 mg/kg, ip administered once daily for 30 consecutive days by immunofluorescence staining. The class given is functional, organism-based. Particulars: time 30.0 day. The method, boiled down: (§2)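 Brains from dosed female APP/PS1 mice (10 months) were fixed in 4% paraformaldehyde at 4 °C for 24–48 h, taken through a sucrose gradient and OCT, and cut into 15 μm sections. Sections were permeabilized with 0.3% Triton X-100, blocked in 10% BSA for 1 h, and incubated with primary antibody overnight at 4 °C (1:200). Secondary was 1:500 for 1 h at 25 °C, with DAPI counterstain and confocal imaging, in triplicate.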

In assay [5] the test system is Mus musculus. The assay can be described thus: Anti-alzheimer activity in hippocampus of APP/PS1 dE9 double transgenic mouse model assessed as reduction in amyloid beta plaque deposition at 5 mg/kg, ip administered once daily for 30 consecutive days by immunofluorescence staining. Particulars: time 30.0 day. It is filed as functional, organism-based. The method, boiled down: as §2

Assay [6] relates to Mus musculus. The assay can be described thus: Anti-alzheimer activity in hippocampus of APP/PS1 dE9 double transgenic mouse model assessed as increase in SOD content at 5 mg/kg, ip administered once daily for 30 consecutive days by immunofluorescence analysis. It is filed as functional, organism-based. Particulars: time 30.0 day.
Assay [7] has as its system Mus musculus. Description: Anti-alzheimer activity in hippocampus of APP/PS1 dE9 double transgenic mouse model assessed as decrease in MDA level at 5 mg/kg, ip administered once daily for 30 consecutive days […]. The class given is functional, organism-based. Particulars: time 30.0 day. The method, boiled down: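 Hippocampal tissue from dosed APP/PS1 mice was lysed in RIPA. SOD activity was read by WST-8/xanthine oxidase formazan kit assay and MDA by lipid peroxidation kit, with absorbance on a microplate reader.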

The subject of assay [8] is Mus musculus. Description: Neuroprotective activity in APP/PS1 dE9 double transgenic mouse model assessed as improvement in spatial memory at 5 mg/kg, ip administered once daily for 30 consecutive days […] by morris water maze test. Particulars: time 30.0 day. It is filed as functional, organism-based. Summed up: as §1
Assay [9] concerns PC-12. The assay can be described thus: Neuroprotective activity against Abeta1-42 induced rat PC12 cells assessed as effect on Bcl2/Bax ratio level at 1.25 uM preincubated for 0.5 hrs followed by Abeta1-42 induction and measured after 24 hrs by Western blot analysis. The class given is functional, cell-based. Particulars: time 24.5 hrs. Summed up: (§3)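 Aβ1–42 challenge in PC12 cells was 10 μM for 24 h after 3 h pretreatment at 10 μM. SP600125 (1.25 μM) was added 0.5 h before pretreatment where used. Cells were lysed in RIPA and protein measured by BCA. Blotting used PVDF transfer, 5% BSA/TBST block for 2 h, primaries 1:1000 overnight at 4 °C, and HRP secondary for 2 h. Bcl-2/Bax ratio and band intensities were quantified.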

Assay [10] concerns PC-12. The assay can be described thus: Neuroprotective activity against Abeta1-42 induced rat PC12 cells assessed as effect on cleaved caspase-3 protein level at 1.25 uM preincubated for 0.5 hrs followed by Abeta1-42 induction and measured after 24 hrs by Western blot analysis. It is filed as functional, cell-based. Particulars: time 24.5 hrs. The method, boiled down:
as §3

The structures appear in SMILES notation. Active and inactive are the calls of the source. The calls are words filed in the database; no cut-off is given here.

Take `COc1cc2c(cc1OC)C(=O)C(CC1CCN(Cc3ccccc3)CC1)C2` (stereo not given): the result in [1], in assay [2], in assay [3], in [4], in [5] and in assay [6] was Active. Moreover, the result in assay [7] and in assay [8] was Active.

With `O=C1c2ccccc2-c2n[nH]c3cccc1c23`, the outcome in assay [9] and in assay [10] was inactive.
